In the M2OR odorant receptor database:
Numbering of substitutions follows the chain as printed.

Biological target: T1, OR5L2 (Homo sapiens) (UniProt Q8NGL0)
T1 sequence (whole entry): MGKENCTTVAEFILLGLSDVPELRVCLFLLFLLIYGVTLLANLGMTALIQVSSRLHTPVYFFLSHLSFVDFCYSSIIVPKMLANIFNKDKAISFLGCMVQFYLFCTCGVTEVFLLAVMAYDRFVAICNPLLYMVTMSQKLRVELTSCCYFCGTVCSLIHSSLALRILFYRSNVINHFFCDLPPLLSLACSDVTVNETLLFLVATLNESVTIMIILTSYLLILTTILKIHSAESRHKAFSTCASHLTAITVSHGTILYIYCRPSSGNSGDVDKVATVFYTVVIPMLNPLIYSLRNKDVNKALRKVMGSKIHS
Conditions: stereoisomer not certain
Outline: (§1)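 Each entry records the cell line, G-protein, co-transfected protein and tags used. Methods varied with the source, often transient luciferase assays in mammalian cell lines. A receptor–molecule pair is called responsive (active) if the original authors judged its signal statistically different from baseline and non-responsive (inactive) otherwise.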

Row | SMILES | odorant receptor agonist call
1 | CC1=C(O)C(=O)C(C)O1 (stereo unspecified) | inactive
2 | CCCCCC(S)C(C)CO (stereo unspecified) | inactive
3 | CCC(S)C(C)CO (stereo unspecified) | inactive
4 | CCCCCC(=O)C(C)C(C)=O (stereo unspecified) | inactive
5 | CC(CO)CS (stereo unspecified) | inactive
6 | CC1=C(O)C(=O)OC1C (stereo unspecified) | inactive
7 | CCCCCCC=CCCC=O | inactive
8 | Cc1cnc(C)c(C)n1 | inactive
9 | CC1=NC(C)C(C)S1 (stereo unspecified) | inactive
10 | CCCC(S)CCOC(C)=O (stereo unspecified) | inactive
11 | CCC1OC(=O)C(O)=C1C (stereo unspecified) | inactive
12 | CCC1OC(C)=C(O)C1=O (stereo unspecified) | inactive
13 | CCCCC(S)C(C)CO (stereo unspecified) | inactive

Biological target: T2, OR5M1 (Homo sapiens) (UniProt Q8NGP8)
T2 sequence (whole entry): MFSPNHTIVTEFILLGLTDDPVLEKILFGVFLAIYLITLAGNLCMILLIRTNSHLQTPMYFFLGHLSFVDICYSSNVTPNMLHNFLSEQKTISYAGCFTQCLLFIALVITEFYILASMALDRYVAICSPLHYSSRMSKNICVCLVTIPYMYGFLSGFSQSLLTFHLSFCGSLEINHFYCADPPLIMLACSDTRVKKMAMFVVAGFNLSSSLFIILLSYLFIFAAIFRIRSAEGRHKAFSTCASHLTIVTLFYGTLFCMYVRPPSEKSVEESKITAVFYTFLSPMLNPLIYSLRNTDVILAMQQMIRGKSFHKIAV
Conditions: stereoisomer not certain
Outline: as §1

Row | SMILES | odorant receptor agonist call
14 | CC1=C(O)C(=O)C(C)O1 (stereo unspecified) | inactive
15 | CC1CCCCCCCCCCCCC(=O)C1 (stereo unspecified) | inactive
16 | CCCCCC(S)C(C)CO (stereo unspecified) | inactive
17 | CCC(S)C(C)CO (stereo unspecified) | inactive
18 | CCCCCC(=O)C(C)C(C)=O (stereo unspecified) | inactive
19 | CC(CO)CS (stereo unspecified) | inactive
20 | CC(=O)c1c(C)c([N+](=O)[O-])c(C(C)(C)C)c([N+](=O)[O-])c1C | inactive
21 | CC1=C(O)C(=O)OC1C (stereo unspecified) | inactive
22 | CCCCCCC=CCCC=O | inactive
23 | Cc1cnc(C)c(C)n1 | inactive
24 | CC1=NC(C)C(C)S1 (stereo unspecified) | inactive
25 | CCCC(S)CCOC(C)=O (stereo unspecified) | inactive
26 | CCC1OC(=O)C(O)=C1C (stereo unspecified) | inactive
27 | CCC1OC(C)=C(O)C1=O (stereo unspecified) | inactive
28 | CCCCC(S)C(C)CO (stereo unspecified) | inactive

Tested on: T3, OR5M1 T295R M301I
T3 sequence (whole entry): T2 sequence (whole entry) with T295R, M301I
Conditions: stereoisomer not certain
Outline: as §1

Row | SMILES | odorant receptor agonist call
29 | CC1=C(O)C(=O)C(C)O1 (stereo unspecified) | inactive
30 | CC1=C(O)C(=O)OC1C (stereo unspecified) | inactive
31 | CCCCCCC=CCCC=O | inactive
32 | Cc1cnc(C)c(C)n1 | inactive
33 | CC1=NC(C)C(C)S1 (stereo unspecified) | inactive
34 | CCCC(S)CCOC(C)=O (stereo unspecified) | inactive
35 | CCC1OC(=O)C(O)=C1C (stereo unspecified) | inactive
36 | CCC1OC(C)=C(O)C1=O (stereo unspecified) | inactive

Biological target: T4, OR5M10 (Homo sapiens) (UniProt Q6IEU7)
T4 sequence (whole entry): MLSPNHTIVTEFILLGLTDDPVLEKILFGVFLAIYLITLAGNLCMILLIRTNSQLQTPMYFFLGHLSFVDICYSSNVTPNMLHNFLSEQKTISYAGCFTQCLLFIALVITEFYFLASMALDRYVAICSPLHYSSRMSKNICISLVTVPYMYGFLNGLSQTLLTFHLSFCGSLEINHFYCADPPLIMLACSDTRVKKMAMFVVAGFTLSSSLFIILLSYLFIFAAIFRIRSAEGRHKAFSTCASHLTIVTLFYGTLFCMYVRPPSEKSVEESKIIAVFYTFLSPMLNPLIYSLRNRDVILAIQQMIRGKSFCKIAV
Conditions: stereoisomer not certain
Outline: as §1

Row | SMILES | odorant receptor agonist call
37 | CC1=C(O)C(=O)C(C)O1 (stereo unspecified) | inactive
38 | CC1CCCCCCCCCCCCC(=O)C1 (stereo unspecified) | inactive
39 | CCCCCC(S)C(C)CO (stereo unspecified) | inactive
40 | CCC(S)C(C)CO (stereo unspecified) | inactive
41 | CCCCCC(=O)C(C)C(C)=O (stereo unspecified) | inactive
42 | CC(CO)CS (stereo unspecified) | inactive
43 | CC(=O)c1c(C)c([N+](=O)[O-])c(C(C)(C)C)c([N+](=O)[O-])c1C | inactive
44 | CC1=C(O)C(=O)OC1C (stereo unspecified) | inactive
45 | CCCCCCC=CCCC=O | inactive
46 | Cc1cnc(C)c(C)n1 | inactive
47 | CC1=NC(C)C(C)S1 (stereo unspecified) | inactive
48 | CCCC(S)CCOC(C)=O (stereo unspecified) | inactive
49 | CCC1OC(=O)C(O)=C1C (stereo unspecified) | inactive
50 | CCC1OC(C)=C(O)C1=O (stereo unspecified) | inactive
51 | CCCCC(S)C(C)CO (stereo unspecified) | inactive
